Activity calls are given as the source filed them. The rule behind the calls is not given here.
How the values were obtained:
[1] = test system: Saccharomyces cerevisiae; assay: Activity of commercial yeast alpha-glucosidase assessed as production of p-nitrophenol using p-nitrophenyl-alpha-D-glucopyranoside as substrate at 50 mM after 3 mins by spectrophotometer
Method in brief: (§1)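 Enzymes were α-glucosidase from S. cerevisiae or from yeast at 2.5 × 10^-5 mg/mL, with 2.0 mM substrate and 0 or 50 mM solute in 100 mM phosphate pH 7.0 at 37 °C. p-Nitrophenol formation was read at 405 nm. Initial velocities (average of five) were expressed as the ratio of the value with solute to the value without solute.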

[2] = test system: Geobacillus stearothermophilus; assay: Activity of Bacillus stearothermophilus alpha-glucosidase assessed as production of p-nitrophenol using p-nitrophenyl-alpha-D-glucopyranoside as substrate at 50 mM after 3 mins by spectrophotometer
Method in brief: (§2)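 B. stearothermophilus α-glucosidase at 2.5 × 10^-5 mg/mL in 0.1 M phosphate buffer pH 7.0 with 2.0 mM p-nitrophenyl-α-D-glucopyranoside and 0–1000 mM solute, 37 °C. Release of p-nitrophenol followed at 405 nm. Initial slopes converted to velocities (ε 10900 cm^-1 M^-1), averaged over five runs. Activity = initial velocity with solute divided by initial velocity without solute.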

[3] = test system: Geobacillus stearothermophilus; assay: Activity of Bacillus stearothermophilus alpha-glucosidase activity assessed as production of p-nitrophenol using p-nitrophenyl-alpha-D-glucopyranoside as substrate at 200 mM after 3 mins by spectrophotometer; method in brief: as §2
[4] = test system: Saccharomyces cerevisiae; assay: Activity of Saccharomyces cerevisiae alpha-glucosidase assessed as production of p-nitrophenol using p-nitrophenyl-alpha-D-glucopyranoside as substrate at 50 mM after 3 mins by spectrophotometer; method in brief: as §1
[5] = test system: Geobacillus stearothermophilus; assay: Activity of Bacillus stearothermophilus alpha-glucosidase activity assessed as production of p-nitrophenol using p-nitrophenyl-alpha-D-glucopyranoside as substrate at 800 mM after 3 mins by spectrophotometer; method in brief: as §2
[6] = test system: Geobacillus stearothermophilus; assay: Thermostabilization of Bacillus stearothermophilus alpha-glucosidase at 50 mM
Method in brief: (§3)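 Optimum conditions were scanned with 0 or 50 mM solute, 2.5 × 10^-5 mg/mL B. stearothermophilus α-glucosidase and 2.0 mM substrate in 0.10 M phosphate. pH was varied from 6.4 to 7.9, NaCl from 0 to 2.5 M, and temperature was also varied. Activity was read as p-nitrophenol release at 405 nm.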

[7] = test system: Geobacillus stearothermophilus; assay: Enhancement of NaCl salt tolerance at Bacillus stearothermophilus alpha-glucosidase at 50 mM; method in brief: as §3
[8] = test system: Geobacillus stearothermophilus; assay: Activity of Bacillus stearothermophilus alpha-glucosidase activity assessed as production of p-nitrophenol using p-nitrophenyl-alpha-D-glucopyranoside as substrate at 1000 mM after 3 mins by spectrophotometer; method in brief: as §2
[9] = test system: Geobacillus stearothermophilus; assay: Effect on optimum pH of Bacillus stearothermophilus alpha-glucosidase at 50 mM; method in brief: as §3
[10] = test system: Geobacillus stearothermophilus; assay: Increase of Bacillus stearothermophilus alpha-glucosidase activity assessed as fold increase in reaction initial velocity using p-nitrophenyl-alpha-D-galactopyranoside as substrate at 750 mM after 3 mins by spectrophotometer relative to control
Method in brief: (§4)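 Enzyme: B. stearothermophilus α-glucosidase, 2.5 × 10^-5 mg/mL, with 2.0 mM substrate (p-nitrophenyl α-D-glucoside, β-D-glucoside, α-D-galactoside or α-D-mannoside) and 0, 50 or 750 mM solute in 100 mM phosphate pH 7.0 at 37 °C. Initial velocities came from A405 slopes (five measurements). Results given as v(presence)/v(absence).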

[11] = test system: Prunus dulcis; assay: Increase of almond beta-glucosidase activity assessed as production of p-nitrophenol using p-nitrophenyl-beta-D-glucopyranoside as substrate at 50 mM after 3 mins by spectrophotometer
Method in brief: (§5)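 Almond β-glucosidase or calf-intestine alkaline phosphatase, each at 2.5 × 10^-5 mg/mL, was incubated with 2.0 mM substrate and 0 or 50 mM solute in 0.10 M phosphate pH 7.0 at 37 °C. p-Nitrophenol production was followed over incubation time by absorbance at 405 nm.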

[12] = test system: Geobacillus stearothermophilus; assay: Increase of Bacillus stearothermophilus alpha-glucosidase activity at 30 mM after 3 mins by spectrophotometer relative to control; method in brief: as §2
[13] = test system: Geobacillus stearothermophilus; assay: Increase of Bacillus stearothermophilus alpha-glucosidase activity assessed as production of p-nitrophenol using p-nitrophenyl-alpha-D-glucopyranoside as substrate at 50 mM after 3 mins by spectrophotometer; method in brief: as §2
[14] = test system: Saccharomyces cerevisiae; assay: Increase of Saccharomyces cerevisiae alpha-glucosidase activity assessed as production of p-nitrophenol using p-nitrophenyl-alpha-D-glucopyranoside as substrate at 50 mM after 3 mins by spectrophotometer; method in brief: as §1
[15] = test system: Geobacillus stearothermophilus; assay: Increase of Bacillus stearothermophilus alpha-glucosidase activity assessed as fold increase in reaction initial velocity using p-nitrophenyl-alpha-D-galactopyranoside as substrate at 50 mM after 3 mins by spectrophotometer relative to control; method in brief: as §4
[16] = test system: Geobacillus stearothermophilus; assay: Activity of Bacillus stearothermophilus alpha-glucosidase activity assessed as production of p-nitrophenol using p-nitrophenyl-alpha-D-glucopyranoside as substrate at > 50 mM after 3 mins by spectrophotometer; method in brief: as §2
[17] = test system: Geobacillus stearothermophilus; assay: Increase of Bacillus stearothermophilus alpha-glucosidase activity assessed as fold increase in reaction initial velocity using p-nitrophenyl-alpha-D-mannopyranoside as substrate at 750 mM after 3 mins by spectrophotometer relative to control; method in brief: as §4
[18] = test system: Saccharomyces cerevisiae; assay: Increase of commercial yeast alpha-glucosidase activity assessed as production of p-nitrophenol using p-nitrophenyl-alpha-D-glucopyranoside as substrate at 50 mM after 3 mins by spectrophotometer; method in brief: as §1
[19] = test system: Geobacillus stearothermophilus; assay: Increase of Bacillus stearothermophilus alpha-glucosidase activity assessed as fold increase in reaction initial velocity using p-Nitrophenyl-alpha-D-glucopyranoside as substrate at 50 mM after 3 mins by spectrophotometer relative to control; method in brief: as §4
[20] = test system: Geobacillus stearothermophilus; assay: Activity of Bacillus stearothermophilus alpha-glucosidase assessed as increase in urea concentration for enzyme deformation using p-nitrophenyl-alpha-D-glucopyranoside as substrate at 50 mM after 3 mins by spectrophotometer
[21] = target: Intestinal-type alkaline phosphatase (Bos taurus) (UniProt P19111); assay: Increase of calf intestine alkaline phosphatase activity assessed as production of p-nitrophenol using p-nitrophenylphosphate as substrate at 50 mM after 3 mins by spectrophotometer; method in brief: as §5
[22] = test system: Geobacillus stearothermophilus; assay: Increase of Bacillus stearothermophilus alpha-glucosidase activity assessed as fold increase in reaction initial velocity using p-nitrophenyl-alpha-D-mannopyranoside as substrate at 50 mM after 3 mins by spectrophotometer relative to control; method in brief: as §4
[23] = test system: Geobacillus stearothermophilus; assay: Increase of Bacillus stearothermophilus alpha-glucosidase activity assessed as fold increase in reaction initial velocity using p-nitrophenyl-beta-D-glucopyranoside as substrate at 50 mM after 3 mins by spectrophotometer relative to control; method in brief: as §4
[24] = test system: Geobacillus stearothermophilus; assay: Activity of Bacillus stearothermophilus alpha-glucosidase activity assessed as production of p-nitrophenol using p-nitrophenyl-alpha-D-glucopyranoside as substrate at 30 to 50 mM after 3 mins by spectrophotometer; method in brief: as §2
[25] = test system: Geobacillus stearothermophilus; assay: Increase of Bacillus stearothermophilus alpha-glucosidase activity assessed as fold increase in reaction initial velocity using p-nitrophenyl-alpha-D-glucopyranoside as substrate at 750 mM after 3 mins by spectrophotometer relative to control; method in brief: as §4
[26] = test system: Geobacillus stearothermophilus; assay: Increase of Bacillus stearothermophilus alpha-glucosidase activity assessed as fold increase in reaction initial velocity using p-nitrophenyl-beta-D-glucopyranoside as substrate at 750 mM after 3 mins by spectrophotometer relative to control; method in brief: as §4

Intestinal-type alkaline phosphatase (Bos taurus), sequence (P19111 20-506 limits assumed): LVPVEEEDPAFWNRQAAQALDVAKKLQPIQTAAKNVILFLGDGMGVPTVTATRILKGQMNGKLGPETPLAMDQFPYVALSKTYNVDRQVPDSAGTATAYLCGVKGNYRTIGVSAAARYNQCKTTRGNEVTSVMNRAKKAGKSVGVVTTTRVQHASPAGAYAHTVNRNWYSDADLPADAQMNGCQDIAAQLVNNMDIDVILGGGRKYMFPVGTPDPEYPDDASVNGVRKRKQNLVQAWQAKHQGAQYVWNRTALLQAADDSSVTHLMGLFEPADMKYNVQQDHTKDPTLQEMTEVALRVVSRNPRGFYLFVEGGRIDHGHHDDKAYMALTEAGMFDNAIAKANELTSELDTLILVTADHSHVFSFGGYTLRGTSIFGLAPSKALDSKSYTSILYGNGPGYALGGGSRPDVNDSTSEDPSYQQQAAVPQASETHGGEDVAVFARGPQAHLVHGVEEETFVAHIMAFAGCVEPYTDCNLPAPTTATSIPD

SMILES | Activity [1] | Activity [2] | Activity [4] | other results
C[N+](C)(C)CCCC(=O)[O-] | inactive | inactive | inactive | –
CC[N+](CC)(CC)CC(=O)[O-] | inactive | Active | inactive | Activity [5]: Active
O[C@H]1[C@H](O)[C@@H](O)[C@H](O)[C@@H](O)[C@H]1O | inactive | inactive | inactive | –
C[N+]1(CC(=O)[O-])CCOCC1 | inactive | Active | inactive | –
OC[C@@H](O)[C@@H](O)[C@H](O)[C@@H](O)CO | inactive | inactive | inactive | –
CCCC[N+](CCCC)(CCCC)CC(=O)[O-] | Active | Active | Active | fold change (FC) [10]: 0.8; Activity [6]: Active; Activity [11]: Active; fold change (FC) [12]: 2.1; Activity [7]: Active; Activity [13]: Active; Activity [14]: Active; fold change (FC) [15]: 0.8; Activity [16]: Active; fold change (FC) [17]: 0.6; Activity [18]: Active; fold change (FC) [19]: 2.5; Activity [9]: inactive; Activity [20]: Active; Activity [21]: Active; fold change (FC) [22]: 0.9; fold change (FC) [23]: 0.8; Activity [24]: Active; fold change (FC) [25]: 0.8; fold change (FC) [26]: 0.5

Continued, in another order:

Activity [1] | Activity [2] | Activity [4] | SMILES | other results
Active | Active | Active | CCC[N+](CCC)(CCC)CC(=O)[O-] | Activity [3]: Active
inactive | inactive | inactive | OCC(O)CO | –
inactive | inactive | inactive | C[N+](C)(C)CCCCCC(=O)[O-] | –
inactive | inactive | inactive | C[N+](C)(CC[N+](C)(C)CC(=O)[O-])CC(=O)[O-] | –
inactive | inactive | inactive | C[N+](C)(C)CC(=O)O | Activity [6]: Active; Activity [7]: Active; Activity [8]: inactive; Activity [9]: inactive
inactive | Active | inactive | C[N+]1(CC(=O)[O-])CCCCC1 | –
